The test system of the experiment is HIV-1HXB2. Put plainly: Replication assay. It counts as cell-based. The conditions noted are these: at concentrations below 10 µM; MT-4 Luc system. In short, it runs like this: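 MT-4 cells stably transduced with a firefly luciferase cassette by a murine leukemia viral vector, constitutively expressing luciferase. 1 × 10^3 cells per well infected with HIV-1 HXB2 alongside various peptide concentrations. Cells lysed at 6–7 days post-infection; luciferase activity measured as chemiluminescence, in relative luciferase units. A retained signal indicates protection from virus-induced death; a drop indicates cytotoxicity.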

Regarding “Ac-QIFEHLAGIIQILRFLRI-R8-NH2 [control peptide isomer of 5]”, the “anti-HIV activity (in words)” value is listed as “did not show anti-HIV activity”.

For the origin of these results see paper PMC4486254 (Bioorganic & medicinal chemistry, 2010).
